# Calls of active or inactive are those of the source. The rule behind the calls is not given here.
# Experiments:
# Candida albicans = assay: Antifungal activity against Candida albicans ATCC 10231 assessed as growth inhibition at 1 to 600 ug/mL after 18 hrs by broth microdilution method; assay type: functional, organism-based
# Pseudomonas aeruginosa = assay: Antibacterial activity against Pseudomonas aeruginosa NCTC 6249 assessed as growth inhibition at 1 to 600 ug/mL after 18 hrs by broth microdilution method; assay type: functional, organism-based
# Proteus vulgaris = assay: Antibacterial activity against Proteus vulgaris ATCC 49990 assessed as growth inhibition at 1 to 600 ug/mL after 18 hrs by broth microdilution method; assay type: functional, organism-based
# Escherichia coli [1] = assay: Antibacterial activity against Escherichia coli NCTC 8192 assessed as growth inhibition at 1 to 600 ug/mL after 18 hrs by broth microdilution method; assay type: functional, organism-based
# [2] = tested on: Staphylococcus epidermidis; assay: Antibacterial activity against Staphylococcus epidermidis ATCC 12228 assessed as growth inhibition at 1 to 600 ug/mL after 18 hrs by broth microdilution method; assay type: functional, organism-based
# Staphylococcus aureus [3] = assay: Antibacterial activity against Staphylococcus aureus ATCC 6538 assessed as growth inhibition at 1 to 600 ug/mL after 18 hrs by broth microdilution method; assay type: functional, organism-based
# Method in brief: (§1)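 Frozen stocks (-80 °C, tryptic soy broth with 15% glycerol); S. aureus subcultured on blood agar and identified by catalase, coagulase and clumping factor. Inoculum at 0.5 McFarland. DMSO-dissolved compounds 1–600 µg/mL in Mueller–Hinton broth, 37 °C 18 h, OD600 read with and without compound. MIC = lowest concentration preventing growth; triplicates, per CLSI.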
# Enterococcus faecalis = assay: Antibacterial activity against Enterococcus faecalis ATCC 29212 assessed as growth inhibition at 1 to 600 ug/mL after 18 hrs by broth microdilution method; assay type: functional, organism-based
# Staphylococcus aureus [4] = assay: Antibacterial activity against Staphylococcus aureus ATCC 29213 assessed as growth inhibition at 1 to 600 ug/mL after 18 hrs by broth microdilution method; assay type: functional, organism-based; method in brief: as §1
# Proteus mirabilis = assay: Antibacterial activity against Proteus mirabilis ATCC 29906 assessed as growth inhibition at 1 to 600 ug/mL after 18 hrs by broth microdilution method; assay type: functional
# Escherichia coli [5] = assay: Antibacterial activity against Escherichia coli NCTC 8192 assessed as growth inhibition after 18 hrs by broth microdilution method; assay type: functional; settings: NCTC 8192, 18 h
# Method in brief: (§2)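 Frozen stocks (-80 °C, tryptic soy broth with 15% glycerol); S. aureus subcultured on blood agar and identified by catalase, coagulase and clumping factor. Inoculum at 0.5 McFarland. MIC = lowest concentration preventing growth; triplicates, per CLSI.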
# Staphylococcus aureus [6] = assay: Antibacterial activity against Staphylococcus aureus ATCC 29213 assessed as growth inhibition after 18 hrs by broth microdilution method; assay type: functional; settings: ATCC 29213, 18 h
# Method in brief: (§3)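 Broth microdilution in Mueller–Hinton broth with 1–600 µg/mL compound added from DMSO stocks. Inoculum adjusted to 0.5 McFarland. Strains stored at -80 °C and subcultured on blood agar before use. Incubation 37 °C for 18 h with OD600 read. MIC taken as the lowest concentration preventing growth, run in triplicate following CLSI. Vancomycin and oxacillin served as controls.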
# Escherichia coli [7] = assay: Bactericidal activity against Escherichia coli NCTC 8192 after 18 hrs by broth microdilution method; assay type: functional; settings: NCTC 8192, 18 h
# Method in brief: (§4)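 Broth microdilution, then contents of wells without visible growth plated onto Mueller–Hinton agar and incubated 35 °C for 18 h. Triplicates, per CLSI.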
# [8] = tested on: Staphylococcus epidermidis; assay: Antibacterial activity against Staphylococcus epidermidis ATCC 12228 assessed as growth inhibition after 18 hrs by broth microdilution method; assay type: functional; settings: ATCC 12228, 18 h; method in brief: as §2
# [9] = tested on: Staphylococcus epidermidis; assay: Bactericidal activity against Staphylococcus epidermidis ATCC 12228 after 18 hrs by broth microdilution method; assay type: functional; settings: ATCC 12228, 18 h; method in brief: as §4
# Staphylococcus aureus [10] = assay: Bactericidal activity against Staphylococcus aureus ATCC 29213 after 18 hrs by broth microdilution method; assay type: functional; settings: ATCC 29213, 18 h; method in brief: as §4
# Staphylococcus aureus [11] = assay: Bactericidal activity against Staphylococcus aureus ATCC 6538 after 18 hrs by broth microdilution method; assay type: functional; settings: ATCC 6538, 18 h; method in brief: as §4
# Staphylococcus aureus [12] = assay: Antibacterial activity against Staphylococcus aureus ATCC 6538 assessed as growth inhibition after 18 hrs by broth microdilution method; assay type: functional; settings: ATCC 6538, 18 h; method in brief: as §3
Structure (SMILES),Activity (Candida albicans),Activity (Pseudomonas aeruginosa),Activity (Proteus vulgaris),Activity (Escherichia coli [1]),Activity [2],Activity (Staphylococcus aureus [3]),Activity (Enterococcus faecalis),Activity (Staphylococcus aureus [4]),Activity (Proteus mirabilis),MIC (Escherichia coli [5]) [µg/mL],MIC (Staphylococcus aureus [6]) [µg/mL],MBC (Escherichia coli [7]) [µg/mL],MIC [8] [µg/mL],MBC [9] [µg/mL],MBC (Staphylococcus aureus [10]) [µg/mL],MBC (Staphylococcus aureus [11]) [µg/mL],MIC (Staphylococcus aureus [12]) [µg/mL]
Cc1c(C(=O)N/N=C/c2ccco2)[n+]([O-])cn1Cc1ccccc1,inactive,inactive,inactive,inactive,inactive,inactive,inactive,inactive,inactive,–,–,–,–,–,–,–,–
Cc1c(C(=O)NN=C2CCCCC2)[n+]([O-])cn1Cc1ccccc1,inactive,inactive,inactive,inactive,inactive,inactive,inactive,inactive,inactive,–,–,–,–,–,–,–,–
O=C(N[C@H](CO)[C@H](O)c1ccc([N+](=O)[O-])cc1)C(Cl)Cl [CHLORAMPHENICOL],–,–,–,–,–,–,–,–,–,0.25,1,0.5,0.5,2,4,4,1

# Source: ChEMBL document CHEMBL2384936, “Synthesis and evaluation of antimicrobial activity of hydrazones derived from 3-oxido-1H-imidazole-4-carbohydrazides” (Eur J Med Chem, 2013)
